The record followed here is ChEMBL document CHEMBL1125320, “Imidazole-5-acrylic acids: potent nonpeptide angiotensin II receptor antagonists designed using a novel peptide pharmacophore model” (J Med Chem, 1992).

The target in assay [1] is T1, Type-1 angiotensin II receptor B (Rattus norvegicus, UniProt P29089).
T1 sequence (P29089 whole entry): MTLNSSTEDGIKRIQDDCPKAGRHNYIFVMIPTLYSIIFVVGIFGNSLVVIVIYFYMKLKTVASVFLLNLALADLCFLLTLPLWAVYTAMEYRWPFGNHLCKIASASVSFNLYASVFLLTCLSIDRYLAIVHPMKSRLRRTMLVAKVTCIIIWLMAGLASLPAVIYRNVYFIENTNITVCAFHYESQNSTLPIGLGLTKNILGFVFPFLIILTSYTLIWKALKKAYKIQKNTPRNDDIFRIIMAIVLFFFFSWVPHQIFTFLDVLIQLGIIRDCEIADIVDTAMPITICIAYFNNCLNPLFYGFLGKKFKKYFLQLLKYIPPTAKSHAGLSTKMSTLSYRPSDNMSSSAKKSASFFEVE
Nature of the assay: Compound was evaluated for the inhibition of [125I]AII specific binding to rat mesenteric arteries. The procedure, abridged:
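Particulate fraction from rat mesenteric arteries incubated in Tris buffer with 80 pM [125I]angiotensin II, with or without antagonist, for 1 h at 25 °C. The incubation was stopped by rapid filtration, and filter-bound radioligand was counted on a γ counter. Inhibition of specific binding; n = 3-5.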

The target in assay [2] is T2, Type-1 angiotensin II receptor (Oryctolagus cuniculus) (UniProt P34976).
T2 sequence (whole entry): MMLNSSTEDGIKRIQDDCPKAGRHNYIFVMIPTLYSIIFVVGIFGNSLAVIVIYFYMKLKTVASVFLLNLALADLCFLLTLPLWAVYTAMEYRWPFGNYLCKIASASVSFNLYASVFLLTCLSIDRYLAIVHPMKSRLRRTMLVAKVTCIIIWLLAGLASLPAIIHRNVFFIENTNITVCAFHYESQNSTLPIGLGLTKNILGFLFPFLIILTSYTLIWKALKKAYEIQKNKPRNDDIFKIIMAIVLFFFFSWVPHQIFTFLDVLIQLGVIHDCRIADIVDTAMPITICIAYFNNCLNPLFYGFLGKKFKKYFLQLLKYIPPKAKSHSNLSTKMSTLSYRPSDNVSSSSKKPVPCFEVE
Nature of the assay: (§1) Compound was evaluated for the inhibition of AII-induced vasoconstriction of the rabbit aorta. It counts as tissue-based. The procedure, abridged:
(§2)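 Isolated rabbit aorta ring segments mounted on metal supports attached to force displacement transducers. Cumulative angiotensin II concentration-response curves were run without antagonist or after a 30-min antagonist incubation.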

In assay [3] the target is T2, Type-1 angiotensin II receptor (Oryctolagus cuniculus). Described as §1. The class given is functional, tissue-based. The procedure, abridged:
as §2

A further assay concerns the target T3, Angiotensin II receptor (Rattus norvegicus, UniProt P29089+P25095+P35351).
T3 sequence (P29089 whole entry): T1 sequence (P29089 whole entry)
T3 sequence (P25095 whole entry): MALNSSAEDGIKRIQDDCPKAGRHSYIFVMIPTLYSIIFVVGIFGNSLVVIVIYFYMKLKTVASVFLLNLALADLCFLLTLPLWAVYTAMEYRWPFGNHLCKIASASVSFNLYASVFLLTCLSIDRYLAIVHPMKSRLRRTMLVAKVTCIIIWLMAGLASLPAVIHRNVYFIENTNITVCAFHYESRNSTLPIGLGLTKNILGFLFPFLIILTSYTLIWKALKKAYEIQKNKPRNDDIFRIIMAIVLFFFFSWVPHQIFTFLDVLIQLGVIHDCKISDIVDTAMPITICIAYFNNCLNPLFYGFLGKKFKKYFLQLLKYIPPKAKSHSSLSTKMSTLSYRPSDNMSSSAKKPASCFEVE
T3 sequence (P35351 whole entry): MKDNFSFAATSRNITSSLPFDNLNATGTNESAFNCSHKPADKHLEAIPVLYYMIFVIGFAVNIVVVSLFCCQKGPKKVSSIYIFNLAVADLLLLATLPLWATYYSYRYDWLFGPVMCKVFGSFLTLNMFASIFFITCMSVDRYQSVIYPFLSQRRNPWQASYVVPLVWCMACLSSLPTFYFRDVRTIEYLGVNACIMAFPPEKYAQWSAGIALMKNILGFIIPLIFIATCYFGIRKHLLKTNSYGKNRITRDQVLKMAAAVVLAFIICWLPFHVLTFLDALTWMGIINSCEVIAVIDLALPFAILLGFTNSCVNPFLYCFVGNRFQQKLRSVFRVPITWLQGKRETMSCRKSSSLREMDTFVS
In words: Inhibition of [125I]angiotensin II specific binding to rat mesenteric arteries. The class given is protein assay.

In the next assay the test system is Rattus norvegicus. In words: Compound was evaluated in vivo, for the dose that produced 50% inhibition of the pressor response to AII in conscious normotensive rats after intraduodenal administration. It counts as functional. To be noted: read-out: ID50 (the source's name).

For the compound `CCCCc1ncc(/C=C(\Cc2cccc(Oc3ccccc3)c2)C(=O)O)n1Cc1ccccc1Cl`, in assay [1], the IC50 is 10 µM. Also, the Kb in assay [2] turned out to be 18.1 µM.

For the compound `CCCCc1ncc(/C=C(\Cc2ccc(O)c(O)c2)C(=O)O)n1Cc1ccccc1Cl`, the Kb in assay [3] stood at 140 nM. The compound also yielded an IC50 on Angiotensin II receptor of 0.058 µM. In the assay on Rattus norvegicus, the ED50 is 20 mg/kg.

Broadly, the IC50 is the midpoint of a concentration-inhibition curve. Read a high IC50 as weaker potency in that assay.
